# Measured values taken from ChEMBL document CHEMBL1122519, “Bispyridinamines: a new class of topical antimicrobial agents as inhibitors of dental plaque” (1984).
# Columns and labels:
# Escherichia coli [1] = assay: Antimicrobial minimum inhibitory concentration against Escherichia coli AB1932-1; type: functional
# Summary of the method: (§1)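 Serial twofold tube dilution in tryptose phosphate broth. Each compound was prepared as a 1000 μg/mL aqueous stock and diluted in double-strength broth, then 2×10^5 cells were added. Tubes were incubated aerobically at 37 °C for 24 h. The MIC was taken as the lowest concentration with no visible growth.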
# Escherichia coli [2] = assay: Minimum inhibitory concentration against Escherichia coli (Vogel); type: functional; summary of the method: as §1
# Escherichia coli [3] = assay: Antimicrobial minimum inhibitory concentration against Escherichia coli 100/B22; type: functional; summary of the method: as §1
# Klebsiella pneumoniae = assay: Minimum inhibitory concentration against Klebsiella pneumonia 39645; type: functional; summary of the method: as §1
# Proteus mirabilis = assay: Minimum antimicrobial inhibitory concentration against Proteus mirabilis MGH-1; type: functional; summary of the method: as §1
# Pseudomonas aeruginosa = assay: Minimum antimicrobial inhibitory concentration against Pseudomonas aeruginosa MGH-2; type: functional; summary of the method: as §1
# Staphylococcus aureus = assay: Minimum antimicrobial inhibitory concentration against Staphylococcus aureus; type: functional; summary of the method: as §1
# Streptococcus mutans = assay: Minimum plaque inhibitory concentration using a standard test organism, Streptococcus mutans OMZ-61; type: functional, organism-based
# Summary of the method: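 Ceramic hydroxylapatite plates were soaked twice for 1 min each in compound at […] (aqueous), air-dried and rinsed, then hung in sucrose beef-extract medium (pH 7.0) inoculated with late-log S. mutans OMZ-61. Incubation was anaerobic at 37 °C for 24 h, and treatment plus reinoculation were repeated for a second 24 h. Plaque was stained with 1% FD&C Red No. 3 and scored visually. The value is the lowest concentration giving no plaque while medium growth matched control.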
SMILES,MIC (Escherichia coli [1]) [mg/L],MIC (Escherichia coli [2]) [mg/L],MIC (Escherichia coli [3]) [mg/L],MIC (Klebsiella pneumoniae) [mg/L],MIC (Proteus mirabilis) [mg/L],MIC (Pseudomonas aeruginosa) [mg/L],MIC (Staphylococcus aureus) [mg/L],Concentration (Streptococcus mutans) [%]
Br.Br.N=c1ccn(CCCCCCCCCCn2ccc(=N)cc2)cc1,31.3,62.5,62.5,250,> 500,500,7.8,> 1
CCCCCCCN=c1ccn(CCCCCCCCCCCCCCn2ccc(=NCCCCCCC)cc2)cc1.Cl.Cl,1,2,1,3.9,3.9,2,1,0.01
Br.Br.CCCCC(CC)CN=c1ccn(CCCCCCCCCCn2ccc(=NCC(CC)CCCC)cc2)cc1 (configuration not stated),0.4,1.5,0.8,3,12.1,48.4,0.2,0.003
CCCCCCN=c1ccn(CCCCCCCCCCCCn2ccc(=NCCCCCC)cc2)cc1.Cl.Cl,1,1,0.5,1,7.8,15.6,0.2,0.01
Br.Br.CCCCC(CC)CN=c1ccn(CCCCCCn2ccc(=NCC(CC)CCCC)cc2)cc1 (configuration not stated),2,7.8,3.9,125,> 125,> 250,0.5,> 1
CCCCCCCN=c1ccn(CCCCCCn2ccc(=NCCCCCCC)cc2)cc1.Cl.Cl,2,3.9,2,3.9,> 125,> 62.5,0.2,> 1
Br.Br.CCCCCCCCCCN=c1ccn(CCCCCCCn2ccc(=NCCCCCCCCCC)cc2)cc1,3.9,3.9,3.9,7.8,3.9,7.8,1,0.01
Br.Br.CCCCCCCCCCCCN=c1ccn(CCCCCCCCCCCCn2ccc(=NCCCCCCCCCCCC)cc2)cc1,> 62.5,> 62.5,> 62.5,> 62.5,> 62.5,> 62.5,31.3,0.1
Br.Br.CCCCCCCN=c1ccn(CCCCn2ccc(=NCCCCCCC)cc2)cc1,7.8,31.3,15.6,> 125,> 250,> 250,1,> 1
Br.Br.CCCCCCCCCCCCN=c1ccn(CCCCCCn2ccc(=NCCCCCCCCCCCC)cc2)cc1,> 62.5,31.3,62.5,> 62.5,> 62.5,> 62.5,7.8,0.1
Br.Br.CCCCC(CC)CN=c1ccn(CCCCCCCn2ccc(=NCC(CC)CCCC)cc2)cc1 (configuration not stated),3.9,3.9,3.9,7.8,> 125,125,0.5,> 1
CCCCCCCCN=c1ccn(CCCCCCn2ccc(=NCCCCCCCC)cc2)cc1.Cl.Cl,0.5,1,0.5,2,15.6,31.3,0.2,0.004
Br.Br.CCCCC(CC)CN=c1ccn(CCCCCCCCCn2ccc(=NCC(CC)CCCC)cc2)cc1 (configuration not stated),1,1,1,7.8,125,125,0.3,0.004
Br.Br.CCCCCCCCN=c1ccn(CCCCCCCn2ccc(=NCCCCCCCC)cc2)cc1,1,2,1,1,7.8,31.3,0.5,0.005
Br.Br.c1cn(CCCCn2ccc(=NC3CCCCC3)cc2)ccc1=NC1CCCCC1,125,125,125,> 500,> 500,> 500,125,> 1
Br.Br.c1cn(CCCCCCCCCn2ccc(=NC3CCCCC3)cc2)ccc1=NC1CCCCC1,31.3,31.3,31.3,125,> 500,500,1,> 1
Br.Br.CCCCCCN=c1ccn(CCCCCCCCCn2ccc(=NCCCCCC)cc2)cc1,2,2,2,3.9,125,125,0.4,> 1
Br.Br.Clc1ccc(N=c2ccn(CCCCCCCCCn3ccc(=Nc4ccc(Cl)cc4)cc3)cc2)cc1,1,1,2,7.8,> 125,125,0.6,> 1
Br.Br.c1cn(CCCCCCCCCCn2ccc(=NC3CCCCC3)cc2)ccc1=NC1CCCCC1,7.8,15.6,15.6,> 125,> 125,> 125,0.2,> 1
Br.Br.CCCCCCCCCCN=c1ccn(CCCCCCCCCCn2ccc(=NCCCCCCCCCC)cc2)cc1,15.6,7.8,15.6,31.3,7.8,15.6,2,0.01
Br.Br.CCCCCCCCCCN=c1ccn(CCCCCCCCn2ccc(=NCCCCCCCCCC)cc2)cc1,7.8,2,3.9,3.9,7.8,7.8,1,0.01
Br.Br.CCCCCCCCCCCCN=c1ccn(CCCCCCCCCCn2ccc(=NCCCCCCCCCCCC)cc2)cc1,> 62.5,> 62.5,> 62.5,> 62.5,> 62.5,> 62.5,15.6,0.1
Br.Br.CCCCC(CC)CN=c1ccn(CCCCCn2ccc(=NCC(CC)CCCC)cc2)cc1 (configuration not stated),7.8,15.6,15.6,> 125,> 125,125,0.5,> 1
CCCCCCCN=c1ccn(CCCCCCCCn2ccc(=NCCCCCCC)cc2)cc1.Cl.Cl,1,2,2,2,62.6,31.3,0.5,0.1
